Data published in ChEMBL document CHEMBL3272012, “5-(Tetradecyloxy)-2-furancarboxylic acid and related hypolipidemic fatty acid-like alkyloxyarylcarboxylic acids” (J Med Chem, 1977).
One block for each compound: values may come before it.

Tests used:
Rattus norvegicus [1] = experiment: Hypolipidemic activity in Wistar rat assessed as reduction in plasma triglyceride level at 675 umol/kg/day administered through diet for 10 days; format: functional; details: 240 h
Rattus norvegicus [2] = experiment: Hypolipidemic activity in Wistar rat assessed as reduction in plasma cholesterol level at 675 umol/kg/day administered through diet for 10 days; format: functional; details: 240 h
How it was run: (§1)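 Young male Wistar rats (initial weight 170-190 g), groups of six, fed compound mixed into Purina Lab Chow ad libitum for 4 or 10 days; daily dose calculated from food consumption and body weight. Bled by cardiac puncture; plasma cholesterol and triglycerides by automated procedures; percent reduction versus simultaneous untreated controls, Student's t test.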

Rattus norvegicus [3] = experiment: Increase in liver weight in Wistar rat at 675 umol/kg/day administered through diet for 10 days; format: ADME, organism-based; details: in vivo, po, 240 h
Rattus norvegicus [4] = experiment: Hypolipidemic activity in Wistar rat assessed as reduction in plasma triglyceride level at 420 umol/kg/day administered through diet for 4 days; format: functional; details: 96 h; how it was run: as §1
Rattus norvegicus [5] = experiment: Hypolipidemic activity in Wistar rat assessed as reduction in plasma cholesterol level at 420 umol/kg/day administered through diet for 4 days; format: functional; details: 96 h
How it was run: (§2)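 Young male Wistar rats, 170-190 g initial weight, groups of six, given compound mixed thoroughly into Purina Lab Chow ad libitum for 4 or 10 days as stated. Daily dose calculated from food consumption and body weight. Bled by cardiac puncture at end of treatment; plasma cholesterol measured by automated procedure. Expressed as percent reduction versus simultaneous untreated control group; Student's t test.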

Rattus norvegicus [6] = experiment: Increase in liver weight in Wistar rat at 420 umol/kg/day administered through diet for 4 days; format: ADME, organism-based; details: in vivo, po, 96 h
How it was run: (§3)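 Male Wistar rats (170-190 g initial), groups of six, dosed via diet ad libitum for 4 or 10 days, daily dose from food consumption. Liver wet weight measured, expressed as g/100 g final body weight, compared with untreated controls run simultaneously.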

Rattus norvegicus [7] = experiment: Hypolipidemic activity in Wistar rat assessed as reduction in plasma triglyceride level at 499 umol/kg/day administered through diet for 4 days; format: functional; details: 96 h; how it was run: as §1
Rattus norvegicus [8] = experiment: Hypolipidemic activity in Wistar rat assessed as reduction in plasma cholesterol level at 499 umol/kg/day administered through diet for 4 days; format: functional; details: 96 h; how it was run: as §2
Rattus norvegicus [9] = experiment: Increase in liver weight in Wistar rat at 499 umol/kg/day administered through diet for 4 days; format: ADME, organism-based; details: in vivo, po, 96 h; how it was run: as §3
Rattus norvegicus [10] = experiment: Hypolipidemic activity in Wistar rat assessed as reduction in plasma triglyceride level at 439 umol/kg/day administered through diet for 10 days; format: functional; details: 240 h; how it was run: as §1
Rattus norvegicus [11] = experiment: Hypolipidemic activity in Wistar rat assessed as reduction in plasma cholesterol level at 439 umol/kg/day administered through diet for 10 days; format: functional; details: 240 h; how it was run: as §2
Rattus norvegicus [12] = experiment: Increase in liver weight in Wistar rat at 439 umol/kg/day administered through diet for 10 days; format: ADME, organism-based; details: in vivo, po, 240 h; how it was run: as §3
Rattus norvegicus [13] = experiment: Hypolipidemic activity in Wistar rat assessed as reduction in plasma triglyceride level at 420 umol/kg/day administered through diet for 10 days; format: functional; details: 240 h; how it was run: as §1
Rattus norvegicus [14] = experiment: Hypolipidemic activity in Wistar rat assessed as reduction in plasma cholesterol level at 420 umol/kg/day administered through diet for 10 days; format: functional; details: 240 h; how it was run: as §2
Rattus norvegicus [15] = experiment: Increase in cholesterol level in Wistar rat liver at 420 umol/kg/day administered through diet for 10 days; format: ADME, organism-based; details: in vivo, po, 240 h
How it was run: (§4)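 Male Wistar rats (170-190 g), six per group, given compound by admixture to lab chow ad libitum for 4 or 10 days, dose derived from food intake. Liver cholesterol determined by automated procedure, expressed as mg/g wet tissue, compared with an untreated control group by Student's t test.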

Rattus norvegicus [16] = experiment: Increase in liver weight in Wistar rat at 420 umol/kg/day administered through diet for 10 days; format: ADME, organism-based; details: in vivo, po, 240 h
Rattus norvegicus [17] = experiment: Hypolipidemic activity in Wistar rat assessed as reduction in plasma triglyceride level at 482 umol/kg/day administered through diet for 4 days; format: functional; details: 96 h; how it was run: as §1
Rattus norvegicus [18] = experiment: Hypolipidemic activity in Wistar rat assessed as reduction in plasma cholesterol level at 482 umol/kg/day administered through diet for 4 days; format: functional; details: 96 h; how it was run: as §2
Rattus norvegicus [19] = experiment: Increase in liver weight in Wistar rat at 482 umol/kg/day administered through diet for 4 days; format: ADME, organism-based; details: in vivo, po, 96 h; how it was run: as §3
Rattus norvegicus [20] = experiment: Hypolipidemic activity in Wistar rat assessed as reduction in plasma triglyceride level at 430 umol/kg/day administered through diet for 4 days; format: functional; details: 96 h; how it was run: as §1
Rattus norvegicus [21] = experiment: Hypolipidemic activity in Wistar rat assessed as reduction in plasma cholesterol level at 430 umol/kg/day administered through diet for 4 days; format: functional; details: 96 h; how it was run: as §2
Rattus norvegicus [22] = experiment: Increase in liver weight in Wistar rat at 430 umol/kg/day administered through diet for 4 days; format: ADME, organism-based; details: in vivo, po, 96 h; how it was run: as §3
Rattus norvegicus [23] = experiment: Increase in cholesterol level in Wistar rat liver at 430 umol/kg/day administered through diet for 4 days; format: ADME, organism-based; details: in vivo, po, 96 h; how it was run: as §4
Rattus norvegicus [24] = experiment: Hypolipidemic activity in Wistar rat assessed as reduction in plasma cholesterol level at 443 umol/kg/day administered through diet for 4 days; format: functional; details: 96 h; how it was run: as §2
Rattus norvegicus [25] = experiment: Hypolipidemic activity in Wistar rat assessed as reduction in plasma triglyceride level at 443 umol/kg/day administered through diet for 4 days; format: functional; details: 96 h; how it was run: as §1
Rattus norvegicus [26] = experiment: Hypolipidemic activity in Wistar rat assessed as reduction in plasma triglyceride level at 480 umol/kg/day administered through diet for 4 days; format: functional; details: 96 h
Rattus norvegicus [27] = experiment: Hypolipidemic activity in Wistar rat assessed as reduction in plasma cholesterol level at 480 umol/kg/day administered through diet for 4 days; format: functional; details: 96 h; how it was run: as §2
Rattus norvegicus [28] = experiment: Increase in liver weight in Wistar rat at 480 umol/kg/day administered through diet for 4 days; format: ADME, organism-based; details: in vivo, po, 96 h
Rattus norvegicus [29] = experiment: Hypolipidemic activity in Wistar rat assessed as reduction in plasma triglyceride level at 401 umol/kg/day administered through diet for 4 days; format: functional; details: 96 h; how it was run: as §1
Rattus norvegicus [30] = experiment: Hypolipidemic activity in Wistar rat assessed as reduction in plasma cholesterol level at 401 umol/kg/day administered through diet for 4 days; format: functional; details: 96 h
How it was run: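 Young male Wistar rats, 170-190 g at start, in groups of six, given compound mixed into Purina Lab Chow ad libitum for 4 or 10 days as stated. Daily dose was calculated from food consumption and body weight. Plasma was taken by cardiac puncture at the end and cholesterol measured by automated procedure. Results are % reduction versus a concurrent untreated control group, with Student's t test.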

Rattus norvegicus [31] = experiment: Increase in liver weight in Wistar rat at 401 umol/kg/day administered through diet for 4 days; format: ADME, organism-based; details: in vivo, po, 96 h; how it was run: as §3
Rattus norvegicus [32] = experiment: Hypolipidemic activity in Wistar rat assessed as reduction in plasma cholesterol level at 471 umol/kg/day administered through diet for 4 days; format: functional; details: 96 h; how it was run: as §2
Rattus norvegicus [33] = experiment: Hypolipidemic activity in Wistar rat assessed as reduction in plasma triglyceride level at 471 umol/kg/day administered through diet for 4 days; format: functional; details: 96 h
Rattus norvegicus [34] = experiment: Increase in liver weight in Wistar rat at 471 umol/kg/day administered through diet for 4 days; format: ADME, organism-based; details: in vivo, po, 96 h

- Activity (Rattus norvegicus [3]): 1%
SMILES: CCCCCCOc1ccc(C(=O)O)cc1
- inhibition in vivo at 675 µmol/kg (Rattus norvegicus [1]): 16%
- inhibition in vivo at 675 µmol/kg (Rattus norvegicus [2]): 6%

- Activity (Rattus norvegicus [6]): 0%
SMILES: CCCCCCCCCCCCCCOc1ccc(C(=O)C(F)(F)F)o1
- inhibition in vivo at 420 µmol/kg (Rattus norvegicus [4]): 30%
- inhibition in vivo at 420 µmol/kg (Rattus norvegicus [5]): 2%

- Activity (Rattus norvegicus [9]): 0%
SMILES: CCCCCCCCCCCCCCOc1ccc(C(C)=O)o1
- inhibition in vivo at 499 µmol/kg (Rattus norvegicus [7]): 21%
- inhibition in vivo at 499 µmol/kg (Rattus norvegicus [8]): 0%

- Activity (Rattus norvegicus [12]): 8%
SMILES: CCCCCCCCCCCCCCOc1ccc(C(=O)CC(N)=O)cc1
- inhibition in vivo at 439 µmol/kg (Rattus norvegicus [10]): 3%
- inhibition in vivo at 439 µmol/kg (Rattus norvegicus [11]): 4%

- Activity (Rattus norvegicus [15]): 3%
- Activity (Rattus norvegicus [16]): 0%
SMILES: CCCCCCCCCCCCCCOc1ccc(SCC(=O)O)cc1
- inhibition in vivo at 420 µmol/kg (Rattus norvegicus [13]): 11%
- inhibition in vivo at 420 µmol/kg (Rattus norvegicus [14]): 16%

- Activity (Rattus norvegicus [19]): 4%
SMILES: CCCCCCCCCCCCCCOc1ccc(C#N)cc1
- inhibition in vivo at 482 µmol/kg (Rattus norvegicus [17]): 6%
- inhibition in vivo at 482 µmol/kg (Rattus norvegicus [18]): 10%

- Activity (Rattus norvegicus [19]): 7%
SMILES: CCCCCCCCCCCCCCOc1ccc(C(N)=O)o1
- inhibition in vivo at 482 µmol/kg (Rattus norvegicus [17]): 14%
- inhibition in vivo at 482 µmol/kg (Rattus norvegicus [18]): 0%

- Activity (Rattus norvegicus [22]): 3%
- Activity (Rattus norvegicus [23]): 18%
SMILES: CCCCCCCCCCCCCCOc1ccc(/C=C/C(=O)OC)cc1
- inhibition in vivo at 430 µmol/kg (Rattus norvegicus [20]): 67%
- inhibition in vivo at 430 µmol/kg (Rattus norvegicus [21]): 28%

SMILES: CCCCCCCCCCCCCCSc1ccc(C(=O)O)o1
- inhibition in vivo at 443 µmol/kg (Rattus norvegicus [24]): 18%
- inhibition in vivo at 443 µmol/kg (Rattus norvegicus [25]): 62%

- Activity (Rattus norvegicus [28]): 1%
SMILES: CCCCCCCCCCCCCCOc1ccc(-c2nnn[nH]2)cc1
- inhibition in vivo at 480 µmol/kg (Rattus norvegicus [26]): 0%
- inhibition in vivo at 480 µmol/kg (Rattus norvegicus [27]): 0%

- Activity (Rattus norvegicus [6]): 0%
- Activity (Rattus norvegicus [15]): 18%
SMILES: CCCCCCCCCCCCCCCCCCOc1ccc(C(=O)O)o1
- inhibition in vivo at 420 µmol/kg (Rattus norvegicus [13]): 53%
- inhibition in vivo at 420 µmol/kg (Rattus norvegicus [5]): 18%

- Activity (Rattus norvegicus [31]): 0%
- Activity (Rattus norvegicus [22]): 3%
SMILES: CCCCCCCCCCCCCCCCOc1cccc(C(=O)OC)c1
- inhibition in vivo at 401 µmol/kg (Rattus norvegicus [29]): 0%
- inhibition in vivo at 430 µmol/kg (Rattus norvegicus [20]): 0%
- inhibition in vivo at 401 µmol/kg (Rattus norvegicus [30]): 0%
- inhibition in vivo at 430 µmol/kg (Rattus norvegicus [21]): 0%

- Activity (Rattus norvegicus [34]): 5%
SMILES: CCCCCCCCCCCCCCOc1ccc(C(=O)O)c(C)c1
- inhibition in vivo at 471 µmol/kg (Rattus norvegicus [32]): 6%
- inhibition in vivo at 471 µmol/kg (Rattus norvegicus [33]): 27%
